From PubChem
Hits are enriched below; roughly 2.7% of the tested compounds scored in any of these assays.
ASAP1 GAP inh = ASAP1 ArfGAP inhibition; Q9ULH1; ASAP1-stimulated ARF1 GTP hydrolysis, GDP FP detection; inhibition, % at 16.5 µM; 360,000 tested, 0.19% active; AID 624377; in the data active = inhibition above about 25%;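 note: 0% = vehicle with enzyme and substrate and 100% = no enzyme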
Rev-erbA mod = Rev-erb alpha (human) modulation; P20393; Rev-erbα–FITC-DNA binding, fluorescence polarization, 90 min; activity, % at 10 µM; 370,000 tested, 0.79% active; AID 1259318;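 active = activity above about 14%, limit read from the data; passing the limit was not always enough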;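 note: 0% = DMSO wells with 35 nM protein and 100% = DMSO wells with 750 nM protein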
Target sequence (P20393 whole entry, looked up): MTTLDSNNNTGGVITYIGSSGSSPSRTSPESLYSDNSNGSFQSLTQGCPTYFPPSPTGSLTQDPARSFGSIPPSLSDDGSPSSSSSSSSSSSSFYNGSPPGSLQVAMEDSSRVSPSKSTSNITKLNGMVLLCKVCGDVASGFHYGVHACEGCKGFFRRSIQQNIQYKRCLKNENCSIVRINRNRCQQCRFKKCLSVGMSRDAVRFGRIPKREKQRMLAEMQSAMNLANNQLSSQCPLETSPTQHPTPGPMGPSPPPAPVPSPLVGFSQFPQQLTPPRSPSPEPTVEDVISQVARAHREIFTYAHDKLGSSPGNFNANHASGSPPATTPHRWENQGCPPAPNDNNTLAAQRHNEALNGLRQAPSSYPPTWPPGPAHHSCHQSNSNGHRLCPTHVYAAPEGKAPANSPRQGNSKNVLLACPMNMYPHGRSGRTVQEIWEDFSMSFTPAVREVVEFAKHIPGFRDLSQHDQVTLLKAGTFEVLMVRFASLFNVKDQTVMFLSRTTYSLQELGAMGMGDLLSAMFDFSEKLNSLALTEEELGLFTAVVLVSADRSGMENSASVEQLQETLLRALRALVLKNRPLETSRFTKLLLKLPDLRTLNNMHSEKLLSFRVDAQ
HGIII-sPLA2 inh = Inhibits HGIII-sPLA2 liposome hydrolysis, primary screen; inhibition, % at 12.2 µM; QFRET BODIPY PC-A2 liposome hydrolysis, fluorescence; 370,000 tested, 0.56% active;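 active = inhibition above mean plus 3 SD of compounds lying within the high and low control bounds, cut at about 19% in these data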;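 note: 0% = median of test compound wells and 100% = no enzyme DMSO wells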
ARFGAP1 inh = inhibitors of rat ARFGAP1; AID 651572; inhibition, % at 16.5 µM; Arfgap1-stimulated ARF1 GTP hydrolysis, GDP FP detection; 360,000 tested, 0.26% active;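 active = inhibition above a per-plate limit, mean inhibition of low control wells plus 3 SD, cut at about 25% in these data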;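 note: 0% = DMSO wells with enzyme and 100% = wells lacking Arfgap1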
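Material: truncated rat Arfgap1 GAP domain; Incubation: compound-enzyme preincubation 20 min, reaction 120 min, detection 60 min, 25 °C; Read-out: percent inhibition of Arfgap1-stimulated GTP hydrolysis; Technique: FP, GDP Alexa 633 tracer displaced from anti-GDP antibody, 620/688 nm; Controls: No-Arfgap1 wells (100%) versus DMSO full-reaction wells (0%); Replication: single well per compound.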
MsrA inh = inhibitors of bovine MsrA | purified bovine MsrA, absorbance read-out | inhibition, % at 15.5 µM | 360,000 tested, 0.75% active; in the data active = inhibition above about 4.5%;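 note: 0% = vehicle wells with enzyme and 100% = reference inhibitor wells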
bovine MsrA act = activators of bovine methionine sulfoxide reductase A. purified bovine MsrA, absorbance read-out. activation, % at 10.6 µM. 360,000 tested, 0.3% active. AID 602163; in the data active = activation above about 7.5%;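 note: 0% = vehicle and 100% = reference activator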
Rev-erbA confirm = confirmation of modulators of human Rev-erb alpha DNA binding; 3,000 tested, 61% active; Rev-erb alpha FITC-DNA binding, fluorescence polarization, 90 min; AID 1259319; shares compounds with Rev-erbA mod; activation, % at 25 µM;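 active = activation at or above a set limit, or at least 3 SD above the negative control mean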;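 note: 0% = 35 nM protein with DMSO and 100% = 750 nM protein high control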
RORg counter = counter-screen for Rev-erb alpha modulators: RORgamma DNA binding; purified RORgamma protein-FITC-DNA binding, fluorescence polarization; shares compounds with Rev-erbA mod; 910 tested, 8% active; IC50, µM;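 active = Compounds whose fitted half-maximal concentration for disrupting protein-DNA binding is below 10 micromolar; the record names Rev-erb in its text, so the target is in doubt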
Starred values were filed as active, the others as inactive; i = inactive; nt = no result shown.

SMILES	ASAP1 GAP inh	Rev-erbA mod	HGIII-sPLA2 inh	ARFGAP1 inh	MsrA inh	bovine MsrA act	Rev-erbA confirm	RORg counter
O=C(COC(=O)c1ccc2ccccc2n1)Nc1ncc(C(F)(F)F)cc1Cl	5	5	0	-2	-1	-1	nt	nt
CCOc1ccc2nc(N/C(N)=N/C(=S)Nc3cccc(OC)c3)nc(C)c2c1	7	32*	-1	-6	0	-3	3	nt
CCOc1ccc(C=Nn2c(-c3ccc(F)cc3)n[nH]c2=S)cc1	nt	7	-7	nt	nt	nt	nt	nt
c1ccc(-c2ccc(C3=Nn4c(nnc4-c4ccccn4)SC3)cc2)cc1	nt	-6	-10	nt	nt	nt	nt	nt
O=C(COc1ncnc2c(Cl)cc(Cl)cc12)NCCC1=CCCCC1	-4	22*	-4	4	0	1	16	nt
O=C(NCc1ccccc1)C(c1cc2ccccc2o1)n1c(=O)c(-c2ccccc2)nc2ccccc21 (stereo not drawn)	11	47*	0	-11	1	nt	28*	>40
CCCCn1c(SCC(=O)Nc2cc(C)on2)nc2ccccc2c1=O	1	43*	4	5	1	0	14	nt
CCOC(=O)N1CCC(N2C(=O)c3ccc(C(=O)O)cc3C2=O)CC1	-2	-6	3	7	-1	-8	nt	nt
CCOC(=O)c1ccc(-c2ccc3oc(-c4ccsc4)cc(=O)c3c2)cc1F	-7	58*	14	1	1	-2	12	nt
O=C1/C(=C/c2ccc(N3CCCC3)cc2)NC(=S)N1C1CC1	6	27*	-6	3	2	-1	27*	nt
COC(=O)[C@@H]1[C@H](O[Si](C)(C)C(C)(C)C)C2OC2C[C@H]1S(=O)(=O)c1ccccc1 (stereo partly drawn)	nt	-7	-4	nt	nt	nt	nt	nt
CC1(C(=O)Nc2ccc3c(c2)OCCO3)CN(S(C)(=O)=O)CC(=O)N1CCc1ccc(O)cc1 (stereo not drawn)	-2	12	-7	6	2	nt	nt	nt
COc1ccc(OC)c(C(=O)CSc2nc3c(c(=O)n(C)c(=O)n3C)n2C(C)C)c1	-5	37*	-3	-2	-1	-2	5	nt
O=C(N/N=C/c1c[nH]c2ccccc12)c1cccc(O)c1	-5	5	-11	-8	4	-3	nt	nt
C=CCN1[C@H](Cc2ccccc2)COc2cc(N3CCSCC3)ccc2S1(=O)=O	nt	7	-1	nt	nt	nt	nt	nt
Cc1ccc(OCC(=O)Nc2cccc(S(=O)(=O)N3CCCC3)c2)cc1C	-3	0	-19	-2	0	1	nt	nt
CCCCn1c(=O)[nH]c(=O)c2c1nc(-c1cc(Cl)c(OC)c(OC)c1)n2C	-18	15*	1	1	0	0	3	nt
COc1ccc(Oc2c(-c3cccs3)cnn(-c3ccc(C)cc3)c2=O)cc1	nt	5	-2	nt	nt	nt	nt	nt
C=CCSc1nc(N)c(C#N)c(-c2ccc(C)cc2)c1C#N	-3	17	-12	12	-1	-7	nt	nt
CCCCCCN1CCN(C2CN(Cc3ccc(F)cc3)S(=O)(=O)C2)CC1 (stereo not drawn)	7	7	7	0	0	-5	nt	nt
CC(=O)c1ccc(NC(=O)C(C)OC(=O)C2CCN(c3ccc(C(F)(F)F)cn3)CC2)cc1 (stereo not drawn)	2	1	-9	6	1	-2	nt	nt
CCCNCC(O)Cn1c2ccccc2n2c(=O)cc(C)c(C#N)c12 (stereo not drawn)	-8	4	0	16	3	5	nt	nt
COC(=O)C[C@@H]1CC[C@H]2[C@@H](COc3ccc(NS(=O)(=O)c4ccccc4F)cc3C(=O)N2C)O1	nt	-7	-30	nt	nt	nt	nt	nt
CN1C(=O)C[C@@](C#N)(C(=O)NCC(F)(F)F)[C@H]1c1ccccc1	nt	4	-1	nt	nt	nt	nt	nt
CCC[C@H]1[C@@H](NC(=O)C#Cc2ccccc2)CC[C@@]23CCCN2C(=O)CCC[C@@H]13	nt	0	-4	nt	nt	nt	nt	nt
SMILES	ASAP1 GAP inh	Rev-erbA mod	HGIII-sPLA2 inh	ARFGAP1 inh	MsrA inh	bovine MsrA act	Rev-erbA confirm	RORg counter
CC1Cc2ccccc2N1C(=O)CSc1nc2cc3c(cc2cc1C#N)OCO3 (stereo not drawn)	-4	70*	-2	-2	-2	-1	32*	nt
CC(=O)Nc1ccc(-c2cc(-c3ccc(NC(C)=O)cc3)nc(-c3ccccc3)n2)cc1	13	41*	-2	4	0	-2	24*	nt
Cc1ccc(-c2cc(C(=O)NCc3cnn(C)c3C)c3cc(Br)ccc3n2)cc1	10	32*	-6	0	-1	1	11	nt
CCOC(=O)C(CN1CCCC1)c1ccccc1 (stereo not drawn)	9	21*	5	4	0	-3	6	nt
CCO/C=C1\C(=O)N(c2ccccc2)C(=O)c2ccccc21	nt	nt	nt	nt	nt	1	nt	nt
Cc1cc(=O)oc2c(C)cc(C(C)(C)C)cc12	-2	27*	-3	13	0	-1	26*	nt
COc1ccc2noc3c2c1C(=O)c1ccccc1-3	6	21*	-444	-3	0	-1	1	nt
Cc1cc(C)nc(NC(=O)/C=C/c2cccs2)c1	9	-3	16	18	4	-4	nt	nt
O=C(/C=C/c1ccco1)Nc1ccc(C(=O)N2CCOCC2)cc1	-17	-7	6	-1	3	-8	nt	nt
CCSc1nc(N)c(C#N)c(-c2ccccc2Cl)c1C#N	3	25*	-3	-4	1	-1	22*	nt
COC(=O)c1ccc(C(=O)OC)c(NC(=O)N2c3ccccc3Sc3ccccc32)c1	7	26*	-4	8	0	-5	47*	>40
O=C(c1ccccc1)N1CCC(c2nc3c(nnn3Cc3ccco3)c(=O)[nH]2)CC1	-3	4	-10	0	0	-11	nt	nt
O=C(NCCCCCCCN1CCCCCCC1)C(C1CCCCC1)C1CCCCC1	2	-2	3	6	0	-9	nt	nt
C=CCN1[C@H](CC(C)C)COc2cc(N3CCCC3)ccc2S1(=O)=O	nt	2	6	nt	nt	nt	nt	nt
CCCC(=O)N(c1ccc(OCC)cc1)S(=O)(=O)c1ccc2c3c(cccc13)C(=O)N2C	-21	43*	5	4	-1	-1	17	nt
CN1C(=O)c2cc(NC(=O)Cc3ccccc3)ccc2OC[C@H]2O[C@H](CC(=O)O)CC[C@H]21	nt	3	1	nt	nt	nt	nt	nt
